From ChEMBL document CHEMBL1146871, “Hydrazides of clozapine: a new class of D1 dopamine receptor subtype selective antagonists” (Bioorg Med Chem Lett, 2006)
pKi: −log10 of the molar value.

Columns and labels:
D(1A) dopamine receptor [1] = target: T1, D(1A) dopamine receptor (Homo sapiens, UniProt P21728); assay: Displacement of [3H]SCH 23390 from human dopamine D1 receptor expressed in CHO cells; type: cell-based
D(2) dopamine receptor [2] = target: T2, D(2) dopamine receptor (Homo sapiens, UniProt P14416); assay: Displacement of [3H]methylspiperone from human dopamine D2 receptor expressed in CHO cells; type: cell-based
T2 sequence (P14416 whole entry): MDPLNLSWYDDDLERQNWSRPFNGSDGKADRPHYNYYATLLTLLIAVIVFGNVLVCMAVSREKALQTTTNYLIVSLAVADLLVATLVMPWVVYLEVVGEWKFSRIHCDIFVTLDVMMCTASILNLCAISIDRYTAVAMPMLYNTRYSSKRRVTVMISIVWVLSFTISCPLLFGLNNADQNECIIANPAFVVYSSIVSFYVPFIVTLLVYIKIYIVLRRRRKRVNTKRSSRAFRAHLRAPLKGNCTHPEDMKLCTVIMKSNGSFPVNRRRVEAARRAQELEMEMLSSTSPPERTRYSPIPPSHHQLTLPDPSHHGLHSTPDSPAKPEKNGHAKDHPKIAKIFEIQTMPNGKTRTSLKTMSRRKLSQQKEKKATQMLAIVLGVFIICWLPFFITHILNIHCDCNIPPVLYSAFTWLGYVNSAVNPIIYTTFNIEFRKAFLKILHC

[3] = target: T3, Alpha-2A adrenergic receptor (Homo sapiens, UniProt P08913); assay: Binding affinity at adrenergic alpha2A receptor
T3 sequence (P08913 whole entry): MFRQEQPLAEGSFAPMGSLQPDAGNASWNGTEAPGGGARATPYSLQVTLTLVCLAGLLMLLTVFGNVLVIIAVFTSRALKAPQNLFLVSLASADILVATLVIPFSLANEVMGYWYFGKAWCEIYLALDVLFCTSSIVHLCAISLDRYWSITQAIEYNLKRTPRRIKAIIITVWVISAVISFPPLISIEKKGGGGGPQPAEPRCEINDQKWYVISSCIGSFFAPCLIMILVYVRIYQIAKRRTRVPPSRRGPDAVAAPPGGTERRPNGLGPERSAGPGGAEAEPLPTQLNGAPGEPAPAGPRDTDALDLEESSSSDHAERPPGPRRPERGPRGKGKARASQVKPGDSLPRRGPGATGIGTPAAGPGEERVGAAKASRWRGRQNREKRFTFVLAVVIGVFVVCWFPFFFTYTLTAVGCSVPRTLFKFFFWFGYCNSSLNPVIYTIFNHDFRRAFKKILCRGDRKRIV

D(4) dopamine receptor = target: T4, D(4) dopamine receptor (Homo sapiens, UniProt P21917); assay: Binding affinity at dopamine D4 receptor
T4 sequence (P21917 whole entry): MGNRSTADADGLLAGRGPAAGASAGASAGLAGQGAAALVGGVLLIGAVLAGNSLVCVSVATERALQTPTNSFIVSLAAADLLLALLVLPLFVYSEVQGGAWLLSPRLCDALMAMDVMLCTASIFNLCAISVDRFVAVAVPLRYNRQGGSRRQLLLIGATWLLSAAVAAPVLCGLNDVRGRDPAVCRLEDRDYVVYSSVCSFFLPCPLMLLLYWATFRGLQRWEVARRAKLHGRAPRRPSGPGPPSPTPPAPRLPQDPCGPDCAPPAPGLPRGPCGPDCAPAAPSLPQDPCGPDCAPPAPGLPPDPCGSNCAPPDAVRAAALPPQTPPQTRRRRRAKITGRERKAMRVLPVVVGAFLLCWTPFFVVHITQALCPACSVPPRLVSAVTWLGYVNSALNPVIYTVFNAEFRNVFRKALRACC

D(2) dopamine receptor [4] = target: T2, D(2) dopamine receptor; assay: Binding affinity at dopamine D2 receptor
In short: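 Membranes from cells stably expressing D2 receptor (4-7 pmol/mg protein; Ltk- cells in one passage, CHO in another), made by hypotonic lysis and 48,000g spin and stored at -80 °C. Incubated with 0.5 nM [3H]methylspiperone for 1 h at room temperature. Nonspecific binding set by 10 µM (-)-sulpiride. Rapid filtration, then scintillation counting. One-site competition fit; Ki is the mean of separate determinations.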

D(1B) dopamine receptor = D(1B) dopamine receptor (Homo sapiens, UniProt P21918); assay: Binding affinity at dopamine D5 receptor
Chain of D(1B) dopamine receptor (P21918 whole entry): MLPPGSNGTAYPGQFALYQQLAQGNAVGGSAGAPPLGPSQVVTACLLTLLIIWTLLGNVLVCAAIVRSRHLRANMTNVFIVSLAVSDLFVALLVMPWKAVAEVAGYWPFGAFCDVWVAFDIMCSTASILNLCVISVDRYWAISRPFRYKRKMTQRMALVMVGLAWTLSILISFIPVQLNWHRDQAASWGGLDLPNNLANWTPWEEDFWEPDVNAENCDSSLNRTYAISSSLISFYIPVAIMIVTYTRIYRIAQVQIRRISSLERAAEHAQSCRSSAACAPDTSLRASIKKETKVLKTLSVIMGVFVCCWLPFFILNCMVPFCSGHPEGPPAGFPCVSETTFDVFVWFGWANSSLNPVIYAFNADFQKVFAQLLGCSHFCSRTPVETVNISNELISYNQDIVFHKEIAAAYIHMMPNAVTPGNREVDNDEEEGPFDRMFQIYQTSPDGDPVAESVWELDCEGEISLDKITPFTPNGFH

D(1A) dopamine receptor [5] = target: T1, D(1A) dopamine receptor; assay: Activity at dopamine D1 receptor by cAMP assay; type: functional; settings: for Activity: filed as antagonist
[6] = target: 5-hydroxytryptamine receptor 2A (Homo sapiens, UniProt P28223); assay: Binding affinity at 5HT2A receptor
Chain of 5-hydroxytryptamine receptor 2A (P28223 whole entry): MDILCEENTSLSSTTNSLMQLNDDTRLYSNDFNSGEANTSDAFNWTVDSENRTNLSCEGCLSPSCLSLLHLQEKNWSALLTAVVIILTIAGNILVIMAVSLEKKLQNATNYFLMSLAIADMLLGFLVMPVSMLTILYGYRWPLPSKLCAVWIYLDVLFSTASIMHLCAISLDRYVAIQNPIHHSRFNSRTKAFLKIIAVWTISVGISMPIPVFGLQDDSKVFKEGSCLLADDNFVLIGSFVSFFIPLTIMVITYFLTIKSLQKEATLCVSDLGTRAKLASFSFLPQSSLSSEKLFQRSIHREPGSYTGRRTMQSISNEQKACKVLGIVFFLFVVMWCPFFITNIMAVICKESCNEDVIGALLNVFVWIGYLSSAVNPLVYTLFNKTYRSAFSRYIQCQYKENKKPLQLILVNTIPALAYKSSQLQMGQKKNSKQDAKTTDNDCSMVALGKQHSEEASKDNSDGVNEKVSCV

[7] = Tmax in Sprague-Dawley rat plasma at 10 mg/kg, po; type: ADME, organism-based; set-up: dose 10 mg/kg, route oral
In short: (§1)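 Single oral dose of 10 mg/kg to two male Sprague-Dawley rats. Blood drawn at several time points. Plasma levels of individual animals, generally within ±25% of the mean, were used to calculate PK parameters.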

[8] = AUC in Sprague-Dawley rat plasma at 10 mg/kg, po; type: ADME, organism-based; set-up: dose 10 mg/kg, route oral; in short: as §1
[9] = Cmax in Sprague-Dawley rat plasma at 10 mg/kg, po; type: ADME, organism-based; set-up: dose 10 mg/kg, route oral; in short: as §1

T1 sequence (P21728 whole entry): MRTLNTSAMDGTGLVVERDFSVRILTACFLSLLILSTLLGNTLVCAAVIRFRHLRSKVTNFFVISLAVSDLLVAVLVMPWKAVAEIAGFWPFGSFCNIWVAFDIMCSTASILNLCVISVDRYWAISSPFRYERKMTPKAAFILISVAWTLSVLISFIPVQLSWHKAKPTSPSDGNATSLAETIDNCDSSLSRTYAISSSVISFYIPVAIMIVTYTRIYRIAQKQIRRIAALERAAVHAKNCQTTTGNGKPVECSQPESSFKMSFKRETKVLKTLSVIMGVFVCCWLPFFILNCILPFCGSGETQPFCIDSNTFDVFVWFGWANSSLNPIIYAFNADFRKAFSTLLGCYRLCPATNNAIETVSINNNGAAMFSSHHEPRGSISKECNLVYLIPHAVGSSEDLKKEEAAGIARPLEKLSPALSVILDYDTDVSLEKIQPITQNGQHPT

Structure (SMILES)	pKi (D(1A) dopamine receptor [1])	pKi (D(2) dopamine receptor [2])	also measured
CN1CCN(C2=Nc3cc(Cl)ccc3N(NC(=O)c3ccccc3N3CCN(C)CC3)c3ccccc32)CC1	6.63	5.42	–
CCOc1ccc2ccccc2c1C(=O)NN1c2ccc(Cl)cc2N=C(N2CCN(C)CC2)c2ccccc21	7.19	6.56	–
CN1CCN(C2=Nc3cc(Cl)ccc3N(NC(=O)C(C)(C)C)c3ccccc32)CC1	7.01	–	–
CN1CCN(C2=Nc3cc(Cl)ccc3N(NC(=O)c3cccc(F)c3)c3ccccc32)CC1	7.33	6.04	–
CN1CCN(C2=Nc3cc(Cl)ccc3N(NC(=O)c3ccc(Cl)cc3)c3ccccc32)CC1	7.46	5.03	–
CN1CCN(C2=Nc3cc(Cl)ccc3N(NC(=O)c3c(F)cccc3C(F)(F)F)c3ccccc32)CC1	8.60	6.42	pKi [3]: 5.70; pKi (D(4) dopamine receptor): 5.70; pKi (D(2) dopamine receptor [4]): 6.42; pKi (D(1B) dopamine receptor): 8.15; Kb (D(1A) dopamine receptor [5]): 2.3 nM; Activity (D(1A) dopamine receptor [5]): Antagonist; pKi [6]: 8.92
CN1CCN(C2=Nc3cc(Cl)ccc3N(NC(=O)c3cccc(Cl)c3)c3ccccc32)CC1	8.40	6.74	–
Cc1ccc(C(=O)NN2c3ccc(Cl)cc3N=C(N3CCN(C)CC3)c3ccccc32)cc1	8.11	5.82	–
CN1CCN(C2=Nc3cc(Cl)ccc3N(NC(=O)c3ccco3)c3ccccc32)CC1	7.82	6.08	–
CN1CCN(C2=Nc3cc(Cl)ccc3N(NC(=O)c3cccs3)c3ccccc32)CC1	7.85	5.83	–
COc1ccc(CCC(=O)NN2c3ccc(Cl)cc3N=C(N3CCN(C)CC3)c3ccccc32)cc1Cl	7.25	6.24	–
Cc1cccc(C(=O)NN2c3ccc(Cl)cc3N=C(N3CCN(C)CC3)c3ccccc32)c1	8.52	6.29	–
CN1CCN(C2=Nc3cc(Cl)ccc3N(NC(=O)c3ccccc3Cl)c3ccccc32)CC1	8.40	6.74	pKi [3]: 6.34; pKi (D(4) dopamine receptor): 6.06; Tmax [7]: 1 h; AUC [8]: 2660 ng·h/mL; Cmax [9]: 821 ng/mL; pKi (D(2) dopamine receptor [4]): 6.74; pKi (D(1B) dopamine receptor): 7.14; Kb (D(1A) dopamine receptor [5]): 2.8 nM; Activity (D(1A) dopamine receptor [5]): Antagonist; pKi [6]: 9.00
CN1CCN(C2=Nc3cc(Cl)ccc3N(N)c3ccccc32)CC1	6.55	6.19	–
COc1cccc(C(=O)NN2c3ccc(Cl)cc3N=C(N3CCN(C)CC3)c3ccccc32)c1	7.89	5.95	–
CN1CCN(C2=Nc3cc(Cl)ccc3N(NC(=O)C3CCC3)c3ccccc32)CC1	6.82	–	–
CN1CCN(C2=Nc3cc(Cl)ccc3N(NC(=O)/C=C/c3ccccc3)c3ccccc32)CC1	6.99	5.80	–
CN1CCN(C2=Nc3cc(Cl)ccc3N(NC(=O)c3ccc4ccccc4n3)c3ccccc32)CC1	8.00	6.03	–
CN1CCN(C2=Nc3cc(Cl)ccc3N(NC(=O)c3ccccc3-n3ccnc3)c3ccccc32)CC1	7.06	5.52	–
CCCC(CCC)C(=O)NN1c2ccc(Cl)cc2N=C(N2CCN(C)CC2)c2ccccc21	7.59	5.73	–
CCOc1csc(C(=O)NN2c3ccc(Cl)cc3N=C(N3CCN(C)CC3)c3ccccc32)c1	8.00	6.74	–
CN1CCN(C2=Nc3cc(Cl)ccc3N(NC(=O)C3CCCCC3)c3ccccc32)CC1	7.38	5.75	–
CN1CCN(C2=Nc3cc(Cl)ccc3N(NC(=O)c3ccccc3)c3ccccc32)CC1	6.80	5.94	–
CN1CCN(C2=Nc3cc(Cl)ccc3N(NC(=O)c3cccc(I)c3)c3ccccc32)CC1	8.44	6.46	–
CN1CCN(C2=Nc3cc(Cl)ccc3N(NC(=O)CCC3CCCC3)c3ccccc32)CC1	6.95	5.71	–
Cc1cccc(N)c1C(=O)NN1c2ccc(Cl)cc2N=C(N2CCN(C)CC2)c2ccccc21	8.49	5.99	pKi [3]: 6.34; pKi (D(4) dopamine receptor): 5.31; pKi (D(2) dopamine receptor [4]): 5.99; pKi (D(1B) dopamine receptor): 7.24; Kb (D(1A) dopamine receptor [5]): 6.7 nM; Activity (D(1A) dopamine receptor [5]): Antagonist; pKi [6]: 8.54
CN1CCN(C2=Nc3cc(Cl)ccc3N(NC(=O)c3sccc3-c3ccccc3)c3ccccc32)CC1	7.41	7.11	–
